Results on two molecules are retold here after publication PMC4136711 (Journal of Medicinal Chemistry, 2014).

One experiment has as its target PRC2 complex (Homo sapiens, UniProt Q15910). Nature of the experiment: Selectivity assay. The experiment is classed as biochemical. The conditions noted are these: read-out: estimated IC50 PRC2. A digest of the protocol:
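Tritium-labelled methyl transfer from 3H-SAM to peptide substrate, with substrates near their Km values for the enzyme. Test compound ranged from 100 nM to 100 μM. Reactions were quenched with 7.5 M guanidine hydrochloride, diluted in 20 mM Tris pH 8.0, and captured on FlashPlates for 1 h before counting CPM. The no-compound signal defined 100% activity and the no-enzyme signal defined 0%.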

A further experiment deals with L3MBTL1 (Homo sapiens, UniProt Q9Y468). Particulars: methyllysine reader protein.
Chain of L3MBTL1 (Q9Y468 whole entry, species assumed): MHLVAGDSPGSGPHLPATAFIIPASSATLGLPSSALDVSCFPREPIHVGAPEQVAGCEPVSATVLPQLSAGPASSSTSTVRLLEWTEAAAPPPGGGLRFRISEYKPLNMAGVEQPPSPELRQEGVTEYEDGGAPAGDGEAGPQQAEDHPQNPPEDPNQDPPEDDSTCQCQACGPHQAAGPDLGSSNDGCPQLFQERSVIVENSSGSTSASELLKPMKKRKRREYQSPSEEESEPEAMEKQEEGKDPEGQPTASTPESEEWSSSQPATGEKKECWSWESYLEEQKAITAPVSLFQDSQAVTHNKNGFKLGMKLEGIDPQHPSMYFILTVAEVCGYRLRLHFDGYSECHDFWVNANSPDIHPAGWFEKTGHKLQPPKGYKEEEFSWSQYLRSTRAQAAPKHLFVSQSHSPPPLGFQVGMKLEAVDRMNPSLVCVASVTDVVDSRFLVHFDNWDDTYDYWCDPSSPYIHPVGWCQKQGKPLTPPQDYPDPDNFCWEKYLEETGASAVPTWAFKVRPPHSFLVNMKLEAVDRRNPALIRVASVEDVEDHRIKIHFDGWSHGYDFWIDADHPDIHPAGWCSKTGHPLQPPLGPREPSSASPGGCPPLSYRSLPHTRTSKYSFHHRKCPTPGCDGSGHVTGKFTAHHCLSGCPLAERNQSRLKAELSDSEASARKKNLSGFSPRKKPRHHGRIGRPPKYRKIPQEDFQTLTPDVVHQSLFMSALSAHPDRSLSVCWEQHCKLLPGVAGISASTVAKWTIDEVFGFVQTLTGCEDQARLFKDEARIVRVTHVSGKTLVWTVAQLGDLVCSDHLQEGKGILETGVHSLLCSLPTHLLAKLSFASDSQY
The target of another experiment is T1, SETD8 (Homo sapiens, UniProt Q9NQR1).
T1 sequence (Q9NQR1 257-378 limits assumed): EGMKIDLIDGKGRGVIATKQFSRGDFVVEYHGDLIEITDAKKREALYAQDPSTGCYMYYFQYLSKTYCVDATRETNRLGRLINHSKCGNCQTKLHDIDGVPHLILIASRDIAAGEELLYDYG
The experiment is classed as binding.

Chain of PRC2 complex (Q15910 whole entry): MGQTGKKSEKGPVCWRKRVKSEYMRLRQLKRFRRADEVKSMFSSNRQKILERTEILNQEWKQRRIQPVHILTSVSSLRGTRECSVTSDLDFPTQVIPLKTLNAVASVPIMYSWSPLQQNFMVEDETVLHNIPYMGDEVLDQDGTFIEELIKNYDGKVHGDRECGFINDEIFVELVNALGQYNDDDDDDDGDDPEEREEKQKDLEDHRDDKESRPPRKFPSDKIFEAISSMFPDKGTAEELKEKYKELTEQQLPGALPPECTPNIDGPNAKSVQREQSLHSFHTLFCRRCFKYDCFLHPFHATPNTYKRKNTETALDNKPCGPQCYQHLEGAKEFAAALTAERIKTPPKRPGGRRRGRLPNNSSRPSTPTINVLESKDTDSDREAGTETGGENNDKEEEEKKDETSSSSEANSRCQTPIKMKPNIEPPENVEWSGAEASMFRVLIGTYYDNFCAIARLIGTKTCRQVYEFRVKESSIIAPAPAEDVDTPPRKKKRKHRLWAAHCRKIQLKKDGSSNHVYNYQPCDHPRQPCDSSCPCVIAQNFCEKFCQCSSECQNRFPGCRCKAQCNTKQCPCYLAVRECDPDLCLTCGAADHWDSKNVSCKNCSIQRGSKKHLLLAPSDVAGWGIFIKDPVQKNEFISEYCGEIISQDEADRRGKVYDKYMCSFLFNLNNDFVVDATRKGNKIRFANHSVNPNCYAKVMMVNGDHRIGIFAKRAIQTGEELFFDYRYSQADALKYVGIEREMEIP
Chain of PRC2 complex (O75530 whole entry partner): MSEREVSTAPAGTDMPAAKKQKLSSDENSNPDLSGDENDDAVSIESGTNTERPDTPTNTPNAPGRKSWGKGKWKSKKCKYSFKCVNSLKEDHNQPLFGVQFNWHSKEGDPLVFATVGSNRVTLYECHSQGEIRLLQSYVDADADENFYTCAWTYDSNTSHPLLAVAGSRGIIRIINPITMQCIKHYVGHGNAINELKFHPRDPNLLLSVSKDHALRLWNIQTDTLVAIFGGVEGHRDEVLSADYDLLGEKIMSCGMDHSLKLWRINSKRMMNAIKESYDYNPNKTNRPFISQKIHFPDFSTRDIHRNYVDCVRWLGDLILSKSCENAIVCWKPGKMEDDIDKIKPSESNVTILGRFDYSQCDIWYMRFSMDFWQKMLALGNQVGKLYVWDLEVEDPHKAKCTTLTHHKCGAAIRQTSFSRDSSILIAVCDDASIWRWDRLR
Chain of PRC2 complex (Q15022 whole entry partner): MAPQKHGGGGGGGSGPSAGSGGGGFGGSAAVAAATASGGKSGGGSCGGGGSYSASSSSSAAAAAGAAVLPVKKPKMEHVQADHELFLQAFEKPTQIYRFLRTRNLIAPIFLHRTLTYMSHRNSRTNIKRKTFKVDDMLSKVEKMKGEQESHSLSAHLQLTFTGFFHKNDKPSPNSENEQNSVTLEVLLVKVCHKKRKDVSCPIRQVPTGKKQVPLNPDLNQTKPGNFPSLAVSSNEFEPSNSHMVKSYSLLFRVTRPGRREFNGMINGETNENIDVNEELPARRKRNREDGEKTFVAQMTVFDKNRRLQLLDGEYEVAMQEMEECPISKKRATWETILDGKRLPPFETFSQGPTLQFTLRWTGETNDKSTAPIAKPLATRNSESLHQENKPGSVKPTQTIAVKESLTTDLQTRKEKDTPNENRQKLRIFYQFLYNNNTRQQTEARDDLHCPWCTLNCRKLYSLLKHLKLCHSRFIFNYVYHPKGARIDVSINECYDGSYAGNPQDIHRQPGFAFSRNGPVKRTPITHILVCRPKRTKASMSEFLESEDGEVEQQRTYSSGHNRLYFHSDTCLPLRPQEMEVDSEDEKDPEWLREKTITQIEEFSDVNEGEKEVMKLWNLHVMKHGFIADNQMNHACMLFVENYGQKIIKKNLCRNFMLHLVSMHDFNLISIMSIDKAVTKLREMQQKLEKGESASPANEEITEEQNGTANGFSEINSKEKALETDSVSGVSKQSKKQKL

On to `COc1cc2nc(N3CCCC3)nc(NCCCCCN3CCCC3)c2cc1OC` [Compound 1, 6,7-Dimethoxy-2-(pyrrolidin-1-yl)-N-(5-(pyrrolidin-1-yl)pentyl)quinazolin-4-amine], for which the potency estimated from few doses on PRC2 complex was above 50 µM. In addition, the “Activity for L3MBTL1” value on L3MBTL1 is on record as “no appreciable activity”.
With `COc1cc2nc(N3CCCC3)nc(N(C)CCCCCN3CCCC3)c2cc1OC` [Compound 14, 6,7-Dimethoxy-N-methyl-2-(pyrrolidin-1-yl)-N-(5-(pyrrolidin-1-yl)pentyl)quinazolin-4-amine], the “Displacement of FITC-labeled H4K20me peptide (FP), in words” value on SETD8 was “did not displace the peptide”.
